The results in this text go back to ChEMBL document CHEMBL4422635, “Structure-Based Discovery of a Subtype-Selective Inhibitor Targeting a Transient Receptor Potential Vanilloid Channel” (J Med Chem, 2019).

Changes are numbered by the printed parent chain. Activity calls are given as the source filed them. The calls are words filed in the database; no cut-off is given here.

Assay [1] has as its system PC-3M. The assay is described as follows: Antimetastatic activity in human PC3M cells at 5 to 20 uM after 24 hrs by transwell migration assay. The assay is classed as functional, cell-based. Put shortly: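 PC-3M cells kept in RPMI 1640 with 10% FBS at 37 °C, 5% CO2.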
Assay [2] concerns Transient receptor potential cation channel subfamily V member 1 (Mus musculus), Q704Y3 [S513F]. The assay is described as follows: Antagonist activity at mouse TRPV1 S513F mutant expressed in HEK293T cells assessed as inhibition of 2-APB evoked currents at 0.3 to 10 uM at -60 mV holding potential by whole-cell patch clamp assay. It counts as cell-based. A digest of the protocol: (§1)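 Whole-cell voltage clamp of transiently transfected HEK293T cells co-expressing GFP, recorded 36-96 h post-transfection. Hold -60 mV; pipettes 3-7 MΩ. Bath 165 mM NaCl, 10 mM HEPES pH 7.3; pipette 140 mM KCl, 10 mM HEPES pH 7.3. Room temperature (~25 °C). IC50 from Hill fits of I/I0, the current ratio after vs before inhibitor; mean ± SEM.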
Chain of Transient receptor potential cation channel subfamily V member 1 (Mus musculus), Q704Y3 [S513F] (Q704Y3 whole entry S513F): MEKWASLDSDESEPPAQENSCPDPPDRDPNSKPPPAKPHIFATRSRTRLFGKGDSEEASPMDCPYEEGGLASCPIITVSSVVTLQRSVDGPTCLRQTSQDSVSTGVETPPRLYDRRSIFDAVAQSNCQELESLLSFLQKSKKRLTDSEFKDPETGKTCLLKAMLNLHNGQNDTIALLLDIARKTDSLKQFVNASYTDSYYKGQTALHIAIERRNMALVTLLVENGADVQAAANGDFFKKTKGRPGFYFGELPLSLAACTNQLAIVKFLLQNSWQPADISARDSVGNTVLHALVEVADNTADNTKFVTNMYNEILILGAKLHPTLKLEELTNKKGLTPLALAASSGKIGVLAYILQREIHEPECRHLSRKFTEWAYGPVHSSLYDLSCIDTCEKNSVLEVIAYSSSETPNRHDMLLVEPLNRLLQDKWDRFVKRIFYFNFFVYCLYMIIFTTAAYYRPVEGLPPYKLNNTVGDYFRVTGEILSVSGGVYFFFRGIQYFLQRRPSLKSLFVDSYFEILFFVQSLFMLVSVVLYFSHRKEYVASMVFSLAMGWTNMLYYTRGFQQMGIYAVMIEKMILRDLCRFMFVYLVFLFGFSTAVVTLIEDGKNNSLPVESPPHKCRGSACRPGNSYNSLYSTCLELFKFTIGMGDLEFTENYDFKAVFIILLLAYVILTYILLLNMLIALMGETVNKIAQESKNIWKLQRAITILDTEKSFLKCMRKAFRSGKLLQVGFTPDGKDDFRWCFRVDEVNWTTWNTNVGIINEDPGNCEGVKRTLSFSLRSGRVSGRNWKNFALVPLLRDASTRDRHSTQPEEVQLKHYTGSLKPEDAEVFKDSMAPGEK
(In general: The patch-clamp technique gives a direct electrical read-out from membranes.)

Assay [3] has as its system T1, Transient receptor potential cation channel subfamily V member 2 (Mus musculus), Q9WTR1 [L505T].
T1 sequence (whole entry): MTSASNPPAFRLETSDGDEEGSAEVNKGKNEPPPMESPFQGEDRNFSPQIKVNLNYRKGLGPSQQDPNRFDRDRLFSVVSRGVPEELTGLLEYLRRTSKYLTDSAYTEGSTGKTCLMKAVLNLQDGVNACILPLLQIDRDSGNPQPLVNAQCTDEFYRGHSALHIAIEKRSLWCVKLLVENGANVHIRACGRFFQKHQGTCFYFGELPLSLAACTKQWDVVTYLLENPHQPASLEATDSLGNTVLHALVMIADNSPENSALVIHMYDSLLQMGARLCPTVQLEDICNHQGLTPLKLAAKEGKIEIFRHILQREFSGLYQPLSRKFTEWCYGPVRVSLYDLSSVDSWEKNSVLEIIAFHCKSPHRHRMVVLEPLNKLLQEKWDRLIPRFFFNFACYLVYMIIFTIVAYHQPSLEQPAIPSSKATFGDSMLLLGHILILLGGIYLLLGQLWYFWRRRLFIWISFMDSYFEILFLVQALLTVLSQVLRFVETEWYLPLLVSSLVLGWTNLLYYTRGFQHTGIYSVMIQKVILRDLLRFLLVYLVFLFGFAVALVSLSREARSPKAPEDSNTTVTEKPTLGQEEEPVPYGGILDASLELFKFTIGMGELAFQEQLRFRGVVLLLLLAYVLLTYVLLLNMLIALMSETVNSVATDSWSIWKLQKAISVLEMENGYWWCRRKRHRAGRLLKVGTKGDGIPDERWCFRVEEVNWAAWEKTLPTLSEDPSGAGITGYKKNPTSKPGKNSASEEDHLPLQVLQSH
The assay is described as follows: Antagonist activity at mouse TRPV2 L505T mutant expressed in HEK293T cells assessed as inhibition of 2-APB evoked currents at -60 mV holding potential by whole-cell patch clamp assay. It counts as cell-based. Put shortly: as §1

Assay [4] deals with T2, Transient receptor potential cation channel subfamily V member 2 (Mus musculus), Q9WTR1 [Q525A].
T2 sequence (whole entry): T1 sequence (whole entry) with T505L, Q525A
The assay is described as follows: Antagonist activity at mouse TRPV2 Q525A mutant expressed in HEK293T cells assessed as inhibition of 2-APB evoked currents at -60 mV holding potential by whole-cell patch clamp assay. The assay is classed as cell-based. Put shortly:
as §1

Assay [5] has as its system PC-3M. The assay is described as follows: Antimetastatic activity in human PC3M cells transfected with TRPV2 siRNA at 5 to 20 uM after 24 hrs by transwell migration assay. The assay is classed as functional, cell-based.
The subject of assay [6] is T3, Transient receptor potential cation channel subfamily V member 2 (Mus musculus), Q9WTR1 [F467A].
T3 sequence (whole entry): T1 sequence (whole entry) with F467A, T505L
The assay is described as follows: Antagonist activity at mouse TRPV2 F467A mutant expressed in HEK293T cells assessed as inhibition of 2-APB evoked currents at -60 mV holding potential by whole-cell patch clamp assay. The assay is classed as cell-based. A digest of the protocol: as §1

In the case of `CCCN(C)c1cc(C(F)(F)F)nc(SCCC(=O)NCc2ccco2)n1`, in assay [1], the outcome was Active. The inhibition result in assay [2], in assay [3], in assay [4] and in assay [6] was “inactive” each time. In addition, the result in assay [5] was inactive.
